Measurements taken from paper PMC9168489 (Proceedings of the National Academy of Sciences of the …, 2022).
Values belong to the molecule of their own block, whether it stands above or below them. Where no end group is shown, it is not given here.

Key:
HTRA1 Lys305Ala = experiment: Tau digest with loop L3 mutant Lys305Ala; assay type: biochemical, human; details: 50 µM peptide
In short: (§1)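 HTRA1 loop L3 point mutants were assayed by tau digestion, with or without 50 µM test peptides derived from the CAPN2 C terminus, to measure mutant activity.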

HTRA1 Asn311Ala = experiment: Tau digest with loop L3 mutant Asn311Ala; assay type: biochemical, human; details: 50 µM peptide
In short: as §1

HTRA2 = experiment: Tau digest with HTRA2; assay type: biochemical, human; details: 0.5 µM HTRA2, 5 µM tau, 50 µM peptide, 50 mM Tris pH 8.0, 37 °C
HTRA3 = experiment: Tau digest with HTRA3; assay type: biochemical, human; details: 0.5 µM HTRA3, 5 µM tau, 50 µM peptide, 50 mM Tris pH 8.0, 37 °C
HTRA1 (human) = HTRA1 (human) (UniProt Q92743); experiment: ITC
HTRA1 [1] = experiment: Soluble tau digest with HTRA1; assay type: biochemical, human; details: SDS-PAGE; for activation of HTRA1 by CAPN2: 0.5 µM HTRA1, 5 µM tau, 50 mM Tris pH 8.0, 37 °C, CAPN2 titration
tau fibrils [2] = experiment: Proteolysis of tau fibrils; assay type: biochemical; details: 2.5 µM tau fibrils, 2.5 µM HTRA1/HTRA1-CAPN2, 37 °C, 50 mM Tris HCl pH 8
HTRA1ΔPDZ = experiment: Soluble tau digest with HTRA1ΔPDZ; assay type: biochemical, human; details: 50 µM peptide, 0.5 µM protease, 5 µM tau, 50 mM Tris pH 8.0, 37 °C; SDS-PAGE
In short: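 Soluble tau (5 µM) digested by 0.5 µM protease (HTRA1ΔPDZ run alongside full-length HTRA1) in 50 mM Tris pH 8.0 at 37 °C. Peptides derived from the CAPN2 C terminus were added at 50 µM, with a no-peptide control. Samples were taken at several time points and tau cleavage was followed by SDS-PAGE.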

HTRA1 [3] = experiment: ITC of HTRA1SA and CAPN2CA; assay type: binding, human; details: 500 µM HTRA1SA in syringe titrated to 10 µM CAPN2CA, 50 mM bicine, 150 mM NaCl pH 9.0, 37 °C
tau fibrils [4] = experiment: Sedimentation assay of tau fibrils; assay type: biochemical; details: no Ca^2+, ultracentrifugation
In short: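 Tau fibrils were incubated with HTRA1SA alone, the HTRA1SA–CAPN2 complex, CAPN2 alone, or no protein, then ultracentrifuged. Total sample taken before centrifugation, pellet and supernatant fractions were resolved by SDS-PAGE and stained with Coomassie.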

HTRA1 (HEK293 cells) = experiment: Coimmunoprecipitation of HTRA1 with CAPN2; assay type: cell-based, human; details: HEK293 lysates; Strep or Myc beads; n = 3
tau = experiment: Soluble tau digest with CAPN2 alone; assay type: biochemical; details: buffers without Ca^2+
In short: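 5 µM soluble tau was incubated with 0.5 µM CAPN2 in 50 mM Tris HCl, pH 8, at 37 °C. Aliquots were withdrawn at set time points and analysed by SDS-PAGE.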

tau fibrils [5] = details: in the presence of Ca^2+; cited from earlier work

Molecule: LISWLSFSDL
activation of HTRA1 Lys305Ala (HTRA1 Lys305Ala): still allowed activation
activation of HTRA1 Asn311Ala (HTRA1 Asn311Ala): still allowed activation
effect on HTRA2 activity (HTRA2): HTRA2 weakly
effect on HTRA3 activity (HTRA3): activated HTRA3 strongly

Kd (HTRA1 (human)): 4 µM
Molecule: CFD peptide, carboxyl terminus of complement factor D

Molecule: HTRA1–CAPN2 complexes: hetero-oligomeric complex consisting of the cysteine protease calpain 2 (CAPN2) and HTRA1
degradation of soluble tau (HTRA1 [1]; 5 µM tau, 0.5 µM HTRA1, 0.5 µM CAPN2, 37 °C, 50 mM Tris HCl pH 8): degradation of soluble tau was improved
proteolysis of tau fibrils (tau fibrils [2]): a slight decrease of HTRA1 activity

Molecule: LISWLCFSVL
activation of HTRA1ΔPDZ by peptides (HTRA1ΔPDZ): not activated

Molecule: LISWLSDSEL
activation of HTRA1ΔPDZ by peptides (HTRA1ΔPDZ): activated wild-type but not HTRA1ΔPDZ

Kd (HTRA1 [3]): 4 µM
B1: CAPN2: CAPN2 heterodimer consists of a cysteine protease and a regulatory subunit (protein, UniProt P17655 20-700; P04632 1-268, looked up)
Calpain-2 catalytic subunit: SHDRAIKYLNQDYEALRNECLEAGTLFQDPSFPAIPSALGFKELGPYSSKTRGIEWKRPTEICADPQFIIGGATRTDICQGALGDCWLLAAIASLTLNEEILARVVPLNQSFQENYAGIFHFQFWQYGEWVEVVVDDRLPTKDGELLFVHSAEGSEFWSALLEKAYAKINGCYEALSGGATTEGFEDFTGGIAEWYELKKPPPNLFKIIQKALQKGSLLGCSIDITSAADSEAITFQKLVKGHAYSVTGAEEVESNGSLQKLIRIRNPWGEVEWTGRWNDNCPSWNTIDPEERERLTRRHEDGEFWMSFSDFLRHYSRLEICNLTPDTLTSDTYKKWKLTKMDGNWRRGSTAGGCRNYPNTFWMNPQYLIKLEEEDEDEEDGESGCTFLVGLIQKHRRRQRKMGEDMHTIGFGIYEVPEELSGQTNIHLSKNFFLTNRARERSDTFINLREVLNRFKLPPGEYILVPSTFEPNKDGDFCIRVFSEKKADYQAVDDEIEANLEEFDISEDDIDDGFRRLFAQLAGEDAEISAFELQTILRRVLAKRQDIKSDGFSIETCKIMVDMLDSDGSGKLGLKEFYILWTKIQKYQKIYREIDVDRSGTMNSYEMRKALEEAGFKMPCQLHQVIVARFADDQLIIDFDNFVRCLVRLETLFKIFKQLDPENTGTIELDLISWLCFSVL
Calpain small subunit 1: MFLVNSFLKGGGGGGGGGGGLGGGLGNVLGGLISGAGGGGGGGGGGGGGGGGGGGGTAMRILGGVISAISEAAAQYNPEPPPPRTHYSNIEANESEEVRQFRRLFAQLAGDDMEVSATELMNILNKVVTRHPDLKTDGFGIDTCRSMVAVMDSDTTGKLGFEEFKYLWNNIKRWQAIYKQFDTDRSGTICSSELPGAFEAAGFHLNEHLYNMIIRRYSDESGNMDFDNFISCLVRLDAMFRAFKSLDKDGTGQIQVNIQEWLQLTMYS
activation of HTRA1 by CAPN2 (HTRA1 [1]): improved activation of HTRA1 by CAPN2 compared to the isolated C-terminal decapeptide
tau fibril dissociation (solubilization) (tau fibrils [4]; equimolar amounts, SDS-PAGE and Coomassie): Partial fibril dissociation
co-sedimentation with tau fibrils (tau fibrils [4]): co-sedimentation of CAPN2 and fibrils
coimmunoprecipitation with HTRA1 (HTRA1 (HEK293 cells)): complex formation was supported by coimmunoprecipitations
digestion of tau by CAPN2 (tau): does not digest tau
proteolysis of tau fibrils by CAPN2 (tau fibrils [5]): proteolyzes fibrils

B2: CAPN2CA (protein)
chain 1: SHDRAIKYLNQDYEALRNECLEAGTLFQDPSFPAIPSALGFKELGPYSSKTRGIEWKRPTEICADPQFIIGGATRTDICQGALGDAWLLAAIASLTLNEEILARVVPLNQSFQENYAGIFHFQFWQYGEWVEVVVDDRLPTKDGELLFVHSAEGSEFWSALLEKAYAKINGCYEALSGGATTEGFEDFTGGIAEWYELKKPPPNLFKIIQKALQKGSLLGCSIDITSAADSEAITFQKLVKGHAYSVTGAEEVESNGSLQKLIRIRNPWGEVEWTGRWNDNCPSWNTIDPEERERLTRRHEDGEFWMSFSDFLRHYSRLEICNLTPDTLTSDTYKKWKLTKMDGNWRRGSTAGGCRNYPNTFWMNPQYLIKLEEEDEDEEDGESGCTFLVGLIQKHRRRQRKMGEDMHTIGFGIYEVPEELSGQTNIHLSKNFFLTNRARERSDTFINLREVLNRFKLPPGEYILVPSTFEPNKDGDFCIRVFSEKKADYQAVDDEIEANLEEFDISEDDIDDGFRRLFAQLAGEDAEISAFELQTILRRVLAKRQDIKSDGFSIETCKIMVDMLDSDGSGKLGLKEFYILWTKIQKYQKIYREIDVDRSGTMNSYEMRKALEEAGFKMPCQLHQVIVARFADDQLIIDFDNFVRCLVRLETLFKIFKQLDPENTGTIELDLISWLCFSVL
chain 2: MFLVNSFLKGGGGGGGGGGGLGGGLGNVLGGLISGAGGGGGGGGGGGGGGGGGGGGTAMRILGGVISAISEAAAQYNPEPPPPRTHYSNIEANESEEVRQFRRLFAQLAGDDMEVSATELMNILNKVVTRHPDLKTDGFGIDTCRSMVAVMDSDTTGKLGFEEFKYLWNNIKRWQAIYKQFDTDRSGTICSSELPGAFEAAGFHLNEHLYNMIIRRYSDESGNMDFDNFISCLVRLDAMFRAFKSLDKDGTGQIQVNIQEWLQLTMYS
activation of HTRA1 by CAPN2 (HTRA1 [1]): dose-dependent activation of HTRA1

Kd (HTRA1 (human)): 40 µM
B3: CCNH peptide, carboxyl terminus of cyclin H (peptide)
peptide: EWTDDDLVESL
modifications: not fully specified
